29 compounds from PubChem BioAssay can be followed below.

The other results are listed elsewhere or left out. The source made the active and inactive calls.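 How the source made its calls: active means mean inhibition across replicates above the hit cutoff set in the primary screen (cut at about 30% in these data); inactive means the rest.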

Chain of (Lyso)-N-acylphosphatidylethanolamine lipase (Mus musculus) (Q8VD66 whole entry, looked up): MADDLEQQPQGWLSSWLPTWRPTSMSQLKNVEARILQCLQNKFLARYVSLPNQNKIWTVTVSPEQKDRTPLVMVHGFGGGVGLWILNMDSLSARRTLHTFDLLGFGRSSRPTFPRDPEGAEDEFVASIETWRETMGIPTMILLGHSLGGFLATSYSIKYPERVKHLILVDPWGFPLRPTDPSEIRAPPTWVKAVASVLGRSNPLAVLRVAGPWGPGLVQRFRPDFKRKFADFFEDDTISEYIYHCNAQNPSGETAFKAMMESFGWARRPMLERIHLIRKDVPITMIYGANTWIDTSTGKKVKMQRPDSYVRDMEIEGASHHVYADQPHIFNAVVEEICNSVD

In the experiment the target is (Lyso)-N-acylphosphatidylethanolamine lipase (Mus musculus) (UniProt Q8VD66). Kind of experiment: ABHD4 inhibitors, retest, confirmation, biochemical, fluorescence polarization, mouse (AID 720658). Particulars: purified mABHD4, FP-Rh probe fluorescence polarization; at 8.92 µM; stronger effect = higher value. The procedure, abridged:
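Test system: wild-type mouse ABHD4. Medium: HEPES-saline buffer with 0.01% Pluronic F-127. Doses: single nominal compound dose 8.92 µM, 0.89% DMSO final. Timing: pre-incubation 45 min, probe exposure 60 min, 25 °C. Technique: FP readout, ex 525 nm, em 598 nm. Control set: S159A mutant ABHD4 plus DMSO as 100%, wild-type plus DMSO 0%.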
What is called inhibition is the drop in the measured response relative to a control, in per cent. For `CCOC(=O)Cn1c2c(n(-c3ccc(F)cc3)c1=O)C=C(c1ccccc1)[C@@H](C)C(C(=O)N(C)C1CCCCC1)=C2`, the inhibition is 29.3% (inactive). Consider `Oc1ccc(/C=N/Nc2ccc(C(F)(F)F)cn2)cc1O`, for which the inhibition is 34% (active). Turning to `COc1ccc2nc(Nc3nc4ccc(NC(C)=O)cc4s3)sc2c1`, the inhibition is 39.4% (active). Take `Cc1ccc(NC(=O)Cc2nc(COC(=O)C(C)NS(=O)(=O)c3ccc(C)cc3)cs2)cc1` (centres undefined): the inhibition was 7.11% (inactive). As for `CCOc1cc(/C=C2/N=C(c3ccc(C(C)(C)C)cc3)OC2=O)cc(Cl)c1OS(C)(=O)=O`, the inhibition is 18.8% (inactive). Consider `COc1cc(/C=C2/C(=O)NN(c3cccc(Cl)c3)C2=O)cc(Br)c1O`, for which the inhibition is 38.8% (active). For `CCOc1ccc2nc(Nc3nc4ccc(NC(C)=O)cc4s3)sc2c1` the value was 30.9% (active). In the case of `CC(C)(C)C(=O)OCc1nc(-c2ccc(O)c(O)c2)cs1`, the inhibition is 28.1% (inactive). As to `COc1ccc(Br)cc1/C=N/Nc1ccc(Cl)c(C(=O)O)c1`, the inhibition is 32.5% (active).

`Cc1oc2cc(Br)c(O)c(Br)c2c1C(=O)c1ccccc1`: the inhibition is 53% (active).

`O=C(O)c1ccc(N/N=C/c2cn(-c3ccccc3)nc2-c2cccs2)cc1`: the inhibition is 57.4% (active). As for `COc1cc(C(=O)Nn2c(O)c(C3=c4ccccc4=NC3=O)sc2=S)ccc1O`, the inhibition was 77.4% (active). In the case of `C/C(=N\NC(=O)c1ccc(C)cc1)C1C(=O)c2ccccc2C1=O`, the inhibition is 35.3% (active).

As to `CCOC(=O)[C@H]1Nc2ccc(Cl)cc2[C@@H]2[C@H]1C1CC(c3ccccc31)N2C(=O)OCc1ccccc1` (some centres undefined), the inhibition was 42% (active). Consider `Nc1[nH]c(C(=O)c2ccc(Br)cc2)c(-c2ccc3c(c2)OCO3)c1C(=O)NCCc1c[nH]c2ccccc12`, for which the inhibition is 36.9% (active).

`Cc1cccc(N2CCN(Cc3nc(C4CC4)no3)CC2)n1`: the inhibition is -2.12% (inactive). Turning to `OCCNc1nc(Nc2ccc(Cl)c(Cl)c2)nc2ccccc12`, the inhibition was 40.4% (active). For the compound `Cc1cccc(-n2cnc(C(=O)NNC(=S)Nc3ccccc3)c2)n1`, the inhibition is 57.2% (active).

As for `c1ccc2sc(NN=C3CCCC3)nc2c1`, the inhibition was -1.86% (inactive). `CCC(CO)Oc1cc(NC(=O)c2cccc(F)c2)c2ncn(C(C)C)c2c1` (centres undefined): the inhibition is 1.62% (inactive). In the case of `CCN1C(=O)/C(=C2/Sc3ccccc3N2CCCS(=O)(=O)O)SC1=S`, the inhibition is 24.3% (inactive).

For `CC1CCN(c2ccc(C(=O)O)cc2NS(=O)(=O)c2ccc(Br)s2)CC1`, the inhibition was 47.5% (active). Take `CC(C)COC(=O)n1c(=O)oc2ccc(S(=O)(=O)N3CCCCC3)cc21`: the inhibition was 49.4% (active). For the compound `CCOC(=O)C1=C(C)N=C2c3ccccc3C(=O)C2C1c1ccc(Br)cc1` (centres undefined), the inhibition was 44.8% (active). `O=C(O)c1ccccc1/C=N/Nc1ccc(S(=O)(=O)Nc2ccc(Cl)cc2)cc1[N+](=O)[O-]`: the inhibition was 50.4% (active). For `CC(C)c1ccc(CC(=O)N2CCC2(C)C(=O)NS(=O)(=O)c2ccc(C(C)(C)C)cc2)cc1` (centres undefined), the inhibition was 68.5% (active).

Take `O=C(COC(=O)c1ccc(O)cc1O)c1ccc2c(c1)OCCO2`: the inhibition is 40.2% (active). As to `CC(=O)Oc1ccc(N(C(C)=O)S(=O)(=O)c2ccc3ccccc3c2)cc1Br`, the inhibition is 30.6% (active).

As to `NNc1nc2c(Cl)cccc2s1`, the inhibition was 24% (inactive).
